Experimental data published in ChEMBL document CHEMBL4020828, “Design and Syntheses of Highly Potent Teixobactin Analogues against Staphylococcus aureus, Methicillin-Resistant Staphylococcus aureus (MRSA), and Vancomycin-Resistant Enterococci (VRE) in Vitro and in Vivo” (J Med Chem, 2018).
In brackets after ≈: the same amount, converted by molar mass. Activity calls are given as the source filed them. The rule behind the calls is not given here. Positions of bridges follow the written chain, without caps; N, C: chain ends. Non-standard residues stand in square brackets, D forms with d. Residues, ends and D or L forms follow the SMILES beside them. dNMeF = CN[C@H](Cc1ccccc1)C(=O)O

Tests used:
Staphylococcus aureus [1] = experiment: (§1) Antibacterial activity against Staphylococcus aureus ATCC 29213 infected in C57BL6 mouse cornea assessed as decrease in conjunctival chemosis at 0.3% administered tropically 2 times on day 1, 4 times on day 2 and 2 times on day 3 starting from 6 hrs post infection measured 48 hrs post last dose by slit-lamp photography; type: functional
In short: (§2)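 Mouse corneal epithelium scratched with a scalpel, then infected with 15 µl of 6×10⁶ CFU/ml S. aureus ATCC 29213. From 6 h p.i., 15 µl of PBS vehicle, 0.3% w/v peptide in PBS or 0.3% moxifloxacin was applied, 8 doses total. Outcomes were slit-lamp examination, AS-OCT corneal thickness and CFU counts of harvested corneas (mean log₁₀ CFU/tissue ± SEM).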

Staphylococcus aureus [2] = experiment: as §1, with “corneal infiltrates” for “conjunctival chemosis”; type: functional; in short: as §2
Staphylococcus aureus [3] = experiment: as §1, with “mean corneal thickness” for “decrease in conjunctival chemosis”, “24” for “48”, “AS-OCT method (reference value: 151.7 +/- 12.7 micrometer)” for “slit-lamp photography”; type: functional; in short: as §2
Staphylococcus aureus [4] = experiment: as §1, with “mean corneal thickness” for “decrease in conjunctival chemosis”, “AS-OCT method (reference value: 186.2 +/- 17.5 micrometer)” for “slit-lamp photography”; type: functional; in short: as §2
Staphylococcus aureus [5] = experiment: Antibacterial activity against Staphylococcus aureus ATCC 29213 infected in C57BL6 mouse cornea assessed as decrease in log bacterial load/tissue at 0.3% administered tropically 2 times on day 1, 4 times on day 2 and 2 times on day 3 starting from 6 hrs post infection measured 48 hrs post last dose; type: functional; in short: as §2
Staphylococcus aureus [6] = experiment: Antibacterial activity against methicillin-resistant Staphylococcus aureus ATCC 33591 after 24 hrs; type: functional; settings: ATCC 33591, 24 h
Staphylococcus aureus [7] = experiment: Antibacterial activity against methicillin-sensitive Staphylococcus aureus after 24 hrs; type: functional
Staphylococcus aureus [8] = experiment: Antibacterial activity against methicillin-resistant Staphylococcus aureus after 24 hrs; type: functional
Enterococcus faecalis [9] = experiment: Antibacterial activity against vancomycin-resistant Enterococcus faecalis ATCC 700802 after 24 hrs; type: functional; settings: ATCC 700802, 24 h
Enterococcus faecalis [10] = experiment: Antibacterial activity against vancomycin-resistant Enterococcus faecalis ATCC 29212 after 24 hrs; type: functional; settings: ATCC 29212, 24 h
Staphylococcus aureus [11] = experiment: Antibacterial activity against methicillin-resistant Staphylococcus aureus ATCC 700699 after 24 hrs; type: functional; settings: ATCC 700699, 24 h
Staphylococcus aureus [12] = experiment: Antibacterial activity against methicillin-resistant Staphylococcus aureus isolate 42412 after 24 hrs; type: functional; settings: isolate 42412, 24 h
Staphylococcus aureus [13] = experiment: Antibacterial activity against methicillin-resistant Staphylococcus aureus isolate 21455 after 24 hrs; type: functional; settings: isolate 21455, 24 h
Staphylococcus aureus [14] = experiment: Antibacterial activity against methicillin-sensitive Staphylococcus aureus; type: functional
[15] = test system: Staphylococcus epidermidis; experiment: Antibacterial activity against Staphylococcus epidermidis; type: functional
Staphylococcus aureus [16] = experiment: Antibacterial activity against methicillin-resistant Staphylococcus aureus USA300; type: functional
Staphylococcus aureus [17] = experiment: Antibacterial activity against methicillin-resistant Staphylococcus aureus; type: functional
[18] = test system: Staphylococcus saprophyticus; experiment: Antibacterial activity against Staphylococcus saprophyticus ATCC BAA 750 after 24 hrs; type: functional; settings: ATCC BAA 750, 24 h
[19] = test system: Staphylococcus saprophyticus; experiment: Antibacterial activity against Staphylococcus saprophyticus ATCC 15305 after 24 hrs; type: functional; settings: ATCC 15305, 24 h
[20] = test system: Staphylococcus saprophyticus; experiment: Antibacterial activity against Staphylococcus saprophyticus ATCC 49453 after 24 hrs; type: functional; settings: ATCC 49453, 24 h
[21] = test system: Staphylococcus saprophyticus; experiment: Antibacterial activity against Staphylococcus saprophyticus ATCC 49907 after 24 hrs; type: functional; settings: ATCC 49907, 24 h
Enterococcus faecalis [22] = experiment: Antibacterial activity against vancomycin-resistant Enterococcus faecalis isolate 1001 after 24 hrs; type: functional; settings: isolate 1001, 24 h
Enterococcus faecalis [23] = experiment: Antibacterial activity against vancomycin-resistant Enterococcus faecalis isolate 1002 after 24 hrs; type: functional; settings: isolate 1002, 24 h
Enterococcus faecalis [24] = experiment: Antibacterial activity against vancomycin-resistant Enterococcus faecalis isolate 1004 after 24 hrs; type: functional; settings: isolate 1004, 24 h
Enterococcus faecalis [25] = experiment: Antibacterial activity against vancomycin-resistant Enterococcus faecalis isolate 1008 after 24 hrs; type: functional; settings: isolate 1008, 24 h
Staphylococcus aureus [26] = experiment: Antibacterial activity against methicillin-resistant Staphylococcus aureus isolate 1003 after 24 hrs; type: functional; settings: isolate 1003, 24 h
Staphylococcus aureus [27] = experiment: Antibacterial activity against Staphylococcus aureus ATCC 29213 after 24 hrs; type: functional; settings: ATCC 29213, 24 h
Staphylococcus aureus [28] = experiment: Antibacterial activity against Staphylococcus aureus 4299 after 24 hrs; type: functional; settings: Staphylococcus aureus, 4299, 24 h
[29] = test system: Staphylococcus epidermidis; experiment: Antibacterial activity against Staphylococcus epidermidis 12228 after 24 hrs; type: functional; settings: Staphylococcus epidermidis, 12228, 24 h
Bacillus cereus = experiment: Antibacterial activity against Bacillus cereus ATCC 11788 after 24 hrs; type: functional; settings: ATCC 11788, 24 h
[30] = test system: Bacillus subtilis (Bacillus subtilis); experiment: Antibacterial activity against Bacillus subtilis ATCC 6633 after 24 hrs; settings: ATCC 6633, 24 h

COc1c(N2C[C@@H]3CCCN[C@@H]3C2)c(F)cc2c(=O)c(C(=O)O)cn(C3CC3)c12 [MOXIFLOXACIN]
Activity (Staphylococcus aureus [1]): Active
Activity (Staphylococcus aureus [2]): Active
Activity (Staphylococcus aureus [3]): 124.2 um
Activity (Staphylococcus aureus [4]): 140.3 um
Activity (Staphylococcus aureus [5]): 3.7 log10CFU

CC[C@@H](C)[C@@H](NC(=O)[C@@H](CCC(N)=O)NC(=O)[C@H](CO)NC(=O)[C@@H](NC(=O)[C@@H](Cc1ccccc1)NC)[C@@H](C)CC)C(=O)N[C@H](C(=O)N[C@@H](CO)C(=O)N[C@H]1C(=O)N[C@@H](C)C(=O)N[C@@H](CC(C)C)C(=O)N[C@@H]([C@@H](C)CC)C(=O)O[C@H]1C)[C@@H](C)CC
MIC (Staphylococcus aureus [6]): 0.25 µg/mL (≈ 0.208 µM)
MIC (Staphylococcus aureus [7]): 0.063 µg/mL (≈ 0.0524 µM)
MIC (Staphylococcus aureus [8]): 0.25 µg/mL (≈ 0.208 µM)
MIC (Enterococcus faecalis [9]): 0.25 µg/mL (≈ 0.208 µM)
MIC (Enterococcus faecalis [10]): 0.25 µg/mL (≈ 0.208 µM)
MIC (Staphylococcus aureus [11]): 0.25 µg/mL (≈ 0.208 µM)
MIC (Staphylococcus aureus [12]): < 0.0625 µg/mL
MIC (Staphylococcus aureus [13]): < 0.0625 µg/mL

CC[C@@H](C)[C@@H](NC(=O)[C@@H](CCC(N)=O)NC(=O)[C@H](CO)NC(=O)[C@@H](NC(=O)[C@@H](Cc1ccccc1)NC)[C@@H](C)CC)C(=O)N[C@H](C(=O)N[C@@H](CO)C(=O)N[C@H]1C(=O)N[C@@H](C)C(=O)N[C@@H](CCCCNC(=N)N)C(=O)N[C@@H]([C@@H](C)CC)C(=O)O[C@H]1C)[C@@H](C)CC
MIC (Staphylococcus aureus [14]): 1 µg/mL (≈ 0.795 µM)
MIC [15]: 1 µg/mL (≈ 0.795 µM)
MIC (Staphylococcus aureus [16]): 2 µg/mL (≈ 1.59 µM)

CC[C@@H](C)[C@@H](NC(=O)[C@@H](CCC(N)=O)NC(=O)[C@H](CO)NC(=O)[C@@H](NC(=O)[C@@H](Cc1ccccc1)NC)[C@@H](C)CC)C(=O)N[C@H](C(=O)N[C@@H](CO)C(=O)N[C@H]1C(=O)N[C@@H](C)C(=O)N[C@@H](C(C)C)C(=O)N[C@@H]([C@@H](C)CC)C(=O)O[C@H]1C)[C@@H](C)CC
MIC (Staphylococcus aureus [7]): 0.25 µg/mL (≈ 0.211 µM)
MIC (Staphylococcus aureus [8]): 0.5 µg/mL (≈ 0.421 µM)

CC[C@@H](C)[C@@H](NC(=O)[C@@H](CCC(N)=O)NC(=O)[C@H](CO)NC(=O)[C@@H](NC(=O)[C@@H](Cc1ccccc1)NC)[C@@H](C)CC)C(=O)N[C@H](C(=O)N[C@@H](CO)C(=O)N[C@H]1C(=O)N[C@@H](C)C(=O)N[C@@H](Cc2ccccc2)C(=O)N[C@@H]([C@@H](C)CC)C(=O)O[C@H]1C)[C@@H](C)CC
MIC (Staphylococcus aureus [8]): 2 µg/mL (≈ 1.62 µM)

CC[C@@H](C)[C@@H](NC(=O)[C@@H](CCC(N)=O)NC(=O)[C@H](CO)NC(=O)[C@@H](NC(=O)[C@@H](Cc1ccccc1)NC)[C@@H](C)CC)C(=O)N[C@H](C(=O)N[C@@H](CO)C(=O)N[C@H]1C(=O)N[C@@H](C)C(=O)N[C@@H](CCCNC(=N)N)C(=O)N[C@@H]([C@@H](C)CC)C(=O)O[C@H]1C)[C@@H](C)CC
MIC (Staphylococcus aureus [14]): 2 µg/mL (≈ 1.61 µM)
MIC (Staphylococcus aureus [17]): 2 µg/mL (≈ 1.61 µM)

CC[C@@H](C)[C@@H](NC(=O)[C@@H](CCC(N)=O)NC(=O)[C@H](CO)NC(=O)[C@@H](NC(=O)[C@@H](Cc1ccccc1)NC)[C@@H](C)CC)C(=O)N[C@H](C(=O)N[C@@H](CO)C(=O)N[C@H]1C(=O)N[C@@H](C)C(=O)N[C@@H](C)C(=O)N[C@@H]([C@@H](C)CC)C(=O)O[C@H]1C)[C@@H](C)CC
MIC (Staphylococcus aureus [7]): 1 µg/mL (≈ 0.863 µM)
MIC (Staphylococcus aureus [8]): 1 to 2 µg/mL (≈ 0.863 to 1.73 µM)

CCC(C)[C@@H]1NC(=O)[C@H](C)NC(=O)[C@H](NC(=O)[C@H](CO)NC(=O)[C@@H](NC(=O)[C@H](NC(=O)[C@@H](CCC(N)=O)NC(=O)[C@H](CO)NC(=O)[C@@H](NC(=O)[C@@H](Cc2ccccc2)NC)[C@@H](C)CC)[C@H](C)CC)[C@@H](C)CC)[C@H](C)OC(=O)[C@H]([C@@H](C)CC)NC1=O (some centres not stated)
MIC (Staphylococcus aureus [7]): 0.063 µg/mL (≈ 0.0524 µM)
MIC (Staphylococcus aureus [8]): 0.25 µg/mL (≈ 0.208 µM)

CC[C@@H](C)[C@@H](NC(=O)[C@@H](CCC(N)=O)NC(=O)[C@H](CO)NC(=O)[C@@H](NC(=O)[C@@H](Cc1ccccc1)NC)[C@@H](C)CC)C(=O)N[C@H](C(=O)N[C@@H](CO)C(=O)N[C@H]1C(=O)N[C@@H](C)C(=O)N[C@@H](CCCCN)C(=O)N[C@@H]([C@@H](C)CC)C(=O)O[C@H]1C)[C@@H](C)CC
MIC (Staphylococcus aureus [17]): 1 µg/mL (≈ 0.822 µM)
MIC [15]: 0.5 to 1 µg/mL (≈ 0.411 to 0.822 µM)

CC[C@@H](C)[C@@H](NC(=O)[C@@H](CCC(N)=O)NC(=O)[C@H](CCCNC(=N)N)NC(=O)[C@@H](NC(=O)[C@@H](Cc1ccccc1)NC)[C@@H](C)CC)C(=O)N[C@H](C(=O)N[C@@H](CO)C(=O)N[C@H]1C(=O)N[C@@H](C)C(=O)N[C@@H](CC(C)C)C(=O)N[C@@H]([C@@H](C)CC)C(=O)O[C@H]1C)[C@@H](C)CC (H-[dNMeF]IR[dQ][dI]IS[dT]ALI; ester 8-C)
MIC (Staphylococcus aureus [6]): 0.125 µg/mL (≈ 0.0984 µM)
MIC [18]: < 0.0625 µg/mL
MIC [19]: < 0.0625 µg/mL
MIC [20]: < 0.0625 µg/mL
MIC [21]: < 0.0625 µg/mL
MIC (Enterococcus faecalis [22]): 0.25 µg/mL (≈ 0.197 µM)
MIC (Enterococcus faecalis [23]): 0.5 µg/mL (≈ 0.394 µM)
MIC (Enterococcus faecalis [24]): < 0.0625 µg/mL
MIC (Enterococcus faecalis [25]): 0.125 µg/mL (≈ 0.0984 µM)
MIC (Enterococcus faecalis [9]): 0.5 µg/mL (≈ 0.394 µM)
MIC (Enterococcus faecalis [10]): 0.5 µg/mL (≈ 0.394 µM)
MIC (Staphylococcus aureus [11]): 0.5 µg/mL (≈ 0.394 µM)
MIC (Staphylococcus aureus [12]): < 0.0625 µg/mL
MIC (Staphylococcus aureus [13]): 0.0312 µg/mL (≈ 0.0246 µM)
MIC (Staphylococcus aureus [26]): < 0.0625 µg/mL
MIC (Staphylococcus aureus [27]): 0.25 µg/mL (≈ 0.197 µM)
MIC (Staphylococcus aureus [28]): 0.125 µg/mL (≈ 0.0984 µM)
MIC [29]: < 0.0625 µg/mL
MIC (Bacillus cereus): < 0.0625 µg/mL
MIC [30]: < 0.0625 µg/mL
